Screening results as filed in PubChem.
Compounds with a hit are over-represented: about 2% of the library has one in this group of screens.
STAT3 inh: reduces IL-6 driven STAT3 reporter signal | inhibition, % at 5.5 µM | AID 862 | U3A cells, IL-6 STAT3-luciferase reporter, luminescence; host cell line lacks STAT1 | 190,000 compounds, 0.89% hits;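 active means inhibition above the mean inhibition across all screened compounds plus 3 SD, cut at about 44% in these data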;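 further: 0% = DMSO only wells and 100% = 100 µM nifuroxazide control wells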
STAT3 activator: increases IL-6 driven STAT3 reporter signal; U3A cells, IL-6 STAT3-luciferase reporter, luminescence; 100% = signal with IL-6 EC80 alone; activation (% of control), % at 5.6 µM; 190,000 compounds, 0.91% hits;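 active means activation above the screen-wide mean of compound activation plus 3 SD, cut at about 130% in these data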;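 further: 0% = background luminescence of wells with medium and substrate only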
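Material: human U3A cells carrying STAT3-luciferase construct. Measured by: reporter luminescence signal. Timing: compound 1 h, then IL-6 6 h at 37 °C.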
STAT1 blocker: inhibitors of IFN-gamma induced STAT1 signaling | NIH 3T3 STAT1-luciferase reporter, luminescence | inhibition, % at 5.5 µM | 200,000 compounds, 0.35% hits;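 active means inhibition above a set limit, the mean inhibition across all tested compounds plus 3 SD, cut at about 34% in these data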;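 further: 0% = IFN-gamma with DMSO and 100% = IFN-gamma with 300 µM nifuroxazide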
HSP90 refold inh: HSP90 refolding inhibition in rabbit reticulocyte lysate; luciferase refolding luminescence, 3 h; 290,000 compounds, 0.91% hits; inhibition, % at 5.6 µM;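 active means inhibition above the screen-wide mean plus 3 SD, computed separately per campaign, cut at about 16% in these data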;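 further: 0% = DMSO wells and 100% = 60 µM geldanamycin wells; inhibitors lower the luminescence because luciferase stays unfolded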
HSP90 confirm: confirmation of HSP90 inhibitors; shares compounds with HSP90 refold inh; rabbit reticulocyte lysate, luciferase refolding luminescence, 3 h; inhibition, % at 5.9 µM; 2,300 compounds, 64% hits; in the data active means inhibition above about 18%;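 further: 0% = vehicle wells and 100% = reference inhibitor wells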
luciferase ctr: blocks native firefly luciferase in HSP90 counter-screen; shares compounds with HSP90 refold inh; purified native firefly luciferase, luminescence; inhibition, % at 5.9 µM; 2,300 compounds, 48% hits;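 active means inhibition above the mean inhibition of all tested sample wells plus 3 SD, cut at about 10% in these data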;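 further: 0% = DMSO with luciferase and 100% = wells lacking luciferase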
Target sequence (P08659 whole entry, looked up): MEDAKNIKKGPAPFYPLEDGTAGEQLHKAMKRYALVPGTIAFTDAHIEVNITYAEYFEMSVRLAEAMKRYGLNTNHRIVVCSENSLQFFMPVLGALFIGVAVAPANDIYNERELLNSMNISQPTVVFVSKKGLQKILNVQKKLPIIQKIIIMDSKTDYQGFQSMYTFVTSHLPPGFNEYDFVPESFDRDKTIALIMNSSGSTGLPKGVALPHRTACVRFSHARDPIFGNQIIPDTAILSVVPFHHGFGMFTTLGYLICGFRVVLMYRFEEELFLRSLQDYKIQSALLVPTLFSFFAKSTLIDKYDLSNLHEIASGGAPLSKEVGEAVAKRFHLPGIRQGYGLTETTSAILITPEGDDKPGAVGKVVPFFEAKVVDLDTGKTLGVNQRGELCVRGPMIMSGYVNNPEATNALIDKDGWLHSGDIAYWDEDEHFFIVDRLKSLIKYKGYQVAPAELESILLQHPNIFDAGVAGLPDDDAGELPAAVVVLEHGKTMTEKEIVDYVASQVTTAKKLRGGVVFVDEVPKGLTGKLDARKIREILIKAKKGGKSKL
* = called active by the depositor; nt = not tested or not shown.

SMILES | STAT3 inh | STAT3 activator | STAT1 blocker | HSP90 refold inh | HSP90 confirm | luciferase ctr
Cc1ccc(C(=O)Nc2ccc(-c3csc(C)n3)cc2)cc1 | 12 | 92 | -72 | 1 | nt | nt
O=C(Nc1ccccc1C(=O)O)c1ccccc1 | 9 | 91 | 3 | 4 | nt | nt
Cn1nc(Cc2n[nH]c(=S)n2C)c2ccccc2c1=O | nt | nt | nt | -3 | nt | nt
CC(C)N1CC(C(=O)Nc2ccc(S(=O)(=O)N3CCCCC3)cc2)CC1=O (configuration not stated) | nt | nt | nt | 26* | -5 | -11
Cc1cc(C)cc(C(=O)N[C@@H](C)C(=O)N2CCC3(CC2)NCCc2[nH]cnc23)c1 | nt | nt | nt | 3 | nt | nt
CCn1cc(S(=O)(=O)NC2CCCCC2)cn1 | nt | nt | nt | -2 | nt | nt
CCCCCCCCc1nnc(NC(=O)c2ccco2)s1 | -11 | 110 | -3 | 25* | -3 | -6
Cc1cc(C(=O)Nc2ccccn2)cs1 | 34 | 74 | -12 | 25* | 16* | 4
CCOC(=O)C1=C(C)NC2=C(C(=O)CC(c3ccc(OC)c(OC)c3)C2)C1c1ccc(C)o1 (configuration not stated) | 14 | 95 | 3 | -3 | nt | nt
COc1cccc(/C=N/Nc2ccnc(=O)[nH]2)c1O | nt | nt | nt | 15 | nt | nt
CN(C)C(=O)c1cc(C(=O)c2ccccc2F)c[nH]1 | nt | nt | nt | -4 | nt | nt
CCCOC1CCCN(C(=O)c2cc(COc3ccc(-n4cncn4)cc3)on2)C1 (configuration not stated) | nt | nt | nt | -4 | nt | nt
CN(C)c1ccc(/C=N/NC(=O)c2ccccn2)cc1 | nt | nt | nt | 24* | 62* | 47*
O=c1c2c(-c3ccc([N+](=O)[O-])cc3)ccnc2[nH]n1-c1ccccc1 | nt | nt | nt | 3 | nt | nt
Cc1ccc(N=Nc2cc(C)ccc2N)cc1 | nt | nt | nt | 26* | 63* | 61*
C/C(=N\Nc1nncc2ccccc12)c1ccc(O)cc1 | nt | nt | nt | 20* | 32* | 12*
COc1ccccc1C(=O)NC(=S)Nc1cccnc1Cl | nt | nt | nt | 55* | 23* | 12*
Cc1cc(C)n(CCNC(=O)c2cc(COc3ccc4ncccc4c3)on2)n1 | nt | nt | nt | -4 | nt | nt
COc1ccccc1/C=N\N=C(\N)c1ccccn1 | 11 | 94 | -70 | 25* | 9 | -12
CCCCCCn1c(=O)[nH]c2c(c1=O)CCC2 | nt | nt | nt | -4 | nt | nt
CN(CC(=O)NCc1ccncc1)S(=O)(=O)c1cc(Cl)ccc1Cl | nt | nt | nt | 53* | -1 | -7
N/C(=N\N=C\c1cccc([N+](=O)[O-])c1)c1nonc1N | nt | nt | nt | 4 | nt | nt
C/C(=N\Nc1nncc2ccccc12)c1cccc(OC(F)F)c1 | nt | nt | nt | 25* | 40* | 23*
Cc1cc(C)cc(OCC(=O)Nc2ccc3c(c2)OCO3)c1 | 22 | 83 | -2 | 1 | nt | nt
COc1cccc(/C=N/NC(=O)CCC(=O)Nc2ccc(Br)cc2)c1 | nt | nt | nt | 0 | nt | nt
SMILES | STAT3 inh | STAT3 activator | STAT1 blocker | HSP90 refold inh | HSP90 confirm | luciferase ctr
Cc1c(C(=O)O)cccc1-n1c(C)cc(/C=N/NC(=O)c2cc3ccccc3o2)c1C | 8 | 95 | 3 | 22* | 14 | -11
CCOc1ccc2cc(C3CC(c4ccco4)=NN3S(C)(=O)=O)c(Cl)nc2c1 (configuration not stated) | nt | nt | nt | -1 | nt | nt
O=C(CN1C(=O)CCC1=O)NNc1ccc2ccccc2c1 | -5 | 115 | 3 | 26* | 13 | -13
COc1ccc(C[C@H]2CN3C(=NC[C@@H]3C(C)C)N2CCNC(=O)c2ccc(C)c(Br)c2)cc1 | nt | nt | 20 | 18* | 3 | -7
CCCCC(=O)Nc1c2c(nn1-c1ccc(C)cc1)CS(=O)(=O)C2 | nt | nt | nt | -1 | nt | nt
Cc1c(S(=O)(=O)N2CCN(c3ccc(F)cc3)CC2)c(=O)n(C)c(=O)n1C | nt | nt | nt | 3 | nt | nt
CCc1ccc(OCc2ccc(C(=O)OC)o2)cc1 | nt | nt | nt | 56* | 75* | -14
CC1CCC(NC(=O)c2ccc3c(c2)OCO3)CC1 (configuration not stated) | nt | nt | nt | 24* | 46* | 27*
Cc1ccc2nc(-c3sc4nc(C)cc(C)c4c3N)[nH]c2c1 | -44 | 140* | -34 | 25* | 23* | 19*
Cc1nc(NC(=O)c2ccco2)sc1C(=O)O | nt | nt | nt | 54* | 64* | -13
